Measured values taken from ChEMBL document CHEMBL5038599, “Identification of Thiazoyl Guanidine Derivatives as Novel Antifungal Agents Inhibiting Ergosterol Biosynthesis for Treatment of Invasive Fungal Infections” (J Med Chem, 2021).
Converted amounts (≈) assume the structure as drawn. The source made the active and inactive calls. The rule behind the calls is not given here.

Columns and labels:
[1] = Metabolic stability in human liver microsomes assessed as parent compound remaining at 0.5 uM incubated for 30 mins by LC/MS/MS analysis; type: ADME, Microsome; details: read-out: Stability
Summary of the method: (§1)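 Compound at 0.5 μM was incubated with liver microsomes at 0.5 mg protein/mL at 37 °C. Buffer was 50 mM Tris-HCl pH 7.4 with 150 mM KCl, 10 mM MgCl2 and 1 mM NADPH. Reactions were stopped at 0 and 30 min with MeCN/MeOH 1:1. Percent remaining was taken from LC/MS/MS peak area ratio, in duplicate.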

[2] = Metabolic stability in rat liver microsomes assessed as parent compound remaining at 0.5 uM incubated for 30 mins by LC/MS/MS analysis; type: ADME, Microsome; details: read-out: Stability; summary of the method: as §1
Aspergillus fumigatus [3] = assay: Antifungal activity against Aspergillus fumigatus ATCC 204305 assessed as inhibition of fungal growth incubated for 48 hrs in presence of 50% heat-inactivated bovine serum by broth microdilution method; type: functional; details: ATCC 204305, 48 h, in the assay text read “incubated for 48 hrs” for “incubated for 24 hrs”
Summary of the method: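 Broth microdilution per CLSI M38-A2 with modifications. Conidia at about 1 × 10⁴ CFU/mL were grown for 48 h at 35 °C in YNB with 2% glucose and complete amino-acid mix, buffered to pH 7.0 with 50 mM MOPS. Medium was with or without 50% heat-inactivated bovine serum. MIC was the lowest concentration giving no visible growth.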

Aspergillus fumigatus [4] = assay: Antifungal activity against Aspergillus fumigatus ATCC 204305 assessed as inhibition of fungal growth incubated for 48 hrs by broth microdilution method; details: ATCC 204305, 48 h
Aspergillus fumigatus [5] = assay: Antifungal activity against Aspergillus fumigatus ATCC 204305 assessed as inhibition of fungal growth […] by broth microdilution method; type: functional
Candida albicans = assay: Antifungal activity against Candida albicans ATCC 90028 assessed as inhibition of fungal growth incubated for 24 hrs by broth microdilution method; type: functional
Summary of the method: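 Yeast cells were adjusted to about 2 × 10³ CFU/mL and broth microdilution was run for 24 h at 35 °C. Medium was YNB with 2% glucose and complete amino-acid mix, buffered to pH 7.0 with 50 mM MOPS. MIC was the lowest concentration giving >50% growth reduction versus untreated control, read by optical density at 600 nm.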

Aspergillus fumigatus [6] = assay: Antifungal activity against pan-azole resistant Aspergillus fumigatus SR47013 harbouring Cyp51A Y121F mutant assessed as inhibition of fungal growth incubated for 48 hrs by broth microdilution method; details: SR47013, 48 h
Mus musculus [7] = assay: In vivo antifungal activity against Aspergillus fumigatus infected in ICR mouse assessed as log reduction in fungal burden with 18S rRNA in kidney at 30 mg/kg, iv administered at 2 to 50 hrs post-inoculation and measured after 60 hrs by RT-qPCR analysis; type: functional
Summary of the method: (§2)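 Male ICR mice (5 weeks) were immunosuppressed with intraperitoneal cyclophosphamide, 150 mg/kg on day −4 and 100 mg/kg on day −1. Mice were infected intravenously with about 1.5 × 10⁵ conidia in saline. Tail-vein dosing was at 2, 16, 21, 26, 40, 45 and 50 h, in 5% DMSO/5% Cremophor EL/4% glucose or 5% glucose. Samples were taken at 60 h, five mice per group, and analysed by Dunnett's test against untreated controls.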

Mus musculus [8] = assay: In vivo antifungal activity against Aspergillus fumigatus infected in ICR mouse assessed as reduction in serum-galactomannan at 30 mg/kg, iv administered at 2 to 50 hrs post-inoculation and measured after 60 hrs by GM analysis; type: functional, organism-based; summary of the method: as §2
[9] = Unbound fraction in Sprague-Dawley rat at 0.5 mg/kg, iv measured upto 1440 mins by LC/MS/MS analysis; type: ADME, organism-based; details: in vivo
[10] = Clearance in Sprague-Dawley rat at 0.5 mg/kg, iv measured upto 1440 mins by LC/MS/MS analysis; type: ADME, organism-based; details: in vivo
[11] = Volume of distribution at steady state in Sprague-Dawley rat at 0.5 mg/kg, iv measured upto 1440 mins by LC/MS/MS analysis; type: ADME, organism-based; details: in vivo, read-out: Vdss
[12] = AUC in ICR mouse at 30 mg/kg, iv measured upto 360 mins by LC/MS/MS analysis; type: ADME, organism-based; parameters: route intravenous, dose 30 mg/kg, time <=360; details: in vivo
Summary of the method: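 Male ICR mice, 6 weeks old. Dosed iv via tail vein at 30 mg/10 mL/kg (n = 3). The test agent was a solution in 5% DMSO, 5% Cremophor EL and 4% glucose; the reference azole was in 5% glucose. Blood (EDTA-2K plus heparin) was taken at 5, 30, 60, 180 and 360 min and spun to plasma. Proteins were precipitated with methanol before LC/MS/MS.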

Aspergillus fumigatus [13] = assay: Inhibition of Sterol methyl transferase in Aspergillus fumigatus ATCC 204305 assessed as accumulation of lanosterol at 2 ug/mL measured per 100 mg of mycelia by LC/MS analysis (Rvb= 0 nmol); details: dose 2.0 µg/ml
Summary of the method: (§3)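 Cultures of A. fumigatus ATCC 204305 (1 × 10⁴ CFU/mL in YNB with 2% glucose and amino-acid mix) were grown 24 h at 35 °C, then exposed to compound for 24 h. Mycelia were saponified in 25% ethanolic KOH at 85 °C for 1 h and extracted with n-hexane. Extracts were dried, redissolved in acetone at 200 μL per 100 mg dry mycelium, and analysed on a C18 column at 40 °C with acetonitrile gradient.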

Aspergillus fumigatus [14] = assay: Inhibition of Sterol methyl transferase in Aspergillus fumigatus ATCC 204305 assessed as accumulation of eburicol at 2 ug/mL measured per 100 mg of mycelia by LC/MS analysis (Rvb= 0 nmol); details: dose 2.0 µg/ml; summary of the method: as §3
Aspergillus fumigatus [15] = assay: Inhibition of Sterol methyl transferase in Aspergillus fumigatus ATCC 204305 assessed as accumulation of zymosterol at 2 ug/mL measured per 100 mg of mycelia by LC/MS analysis (Rvb= 0 nmol); details: dose 2.0 µg/ml; summary of the method: as §3
Aspergillus fumigatus [16] = assay: Inhibition of Sterol methyl transferase in Aspergillus fumigatus ATCC 204305 assessed as accumulation of ergosterol at 2 ug/mL measured per 100 mg of mycelia by LC/MS analysis (Rvb= 144 nmol); details: dose 2.0 µg/ml; summary of the method: as §3

Structure (SMILES) | remaining at 0.5 h, 0.5 µM [1] [%] | remaining at 0.5 h, 0.5 µM [2] [%] | MIC (Aspergillus fumigatus [4]) [µg/mL] | MIC50 (Aspergillus fumigatus [5]) [µg/mL] | MIC50 (Candida albicans) [µg/mL] | further results
CS(=O)(=O)c1cccc(-c2nc(-c3csc(N=C4NCCCN4)n3)cs2)c1 | 85 | 47 | 4 (≈ 9.53 µM) | – | – | MIC50 (Aspergillus fumigatus [3]): 16 µg/mL
Cc1ccc(Oc2ccccc2-c2nsc(N=C3NCCCN3)n2)c(C)c1 | – | – | – | > 16 | > 16 | –
C[C@@H](c1nc(-c2ccc(C#N)cc2)cs1)[C@](O)(Cn1cncn1)c1cc(F)ccc1F [ISAVUCONAZOLE] | – | – | 0.25 (≈ 0.571 µM) | – | – | MIC50 (Aspergillus fumigatus [6]): > 16 µg/mL
Cc1ccc(Oc2ccccc2-c2csc(N=C3NCCCCN3)n2)c(C)c1 | – | – | – | > 16 | 1 (≈ 2.55 µM) | –
Cc1ccc(Oc2ccccc2-c2csc(Nc3ccccn3)n2)c(C)c1 | – | – | – | > 16 | > 16 | –
Cc1ccc(Oc2ccccc2-c2csc(N=C3NCCCN3)n2)c(C)c1 [ABAFUNGIN] | 64 | 0.2 | – | 2 (≈ 5.28 µM) | < 0.063 | Activity (Mus musculus [7]): inactive; Activity (Mus musculus [8]): inactive; fraction unbound at 24 h [9]: < 0.001; clearance [10]: 51.4 mL/min/kg; Vd [11]: 4.92 L/kg; MIC50 (Aspergillus fumigatus [6]): 2 µg/mL (≈ 5.28 µM)
Cc1ccc(Oc2ccccc2-c2csc(/N=C3\NCCCN3C)n2)c(C)c1 | – | – | – | > 16 | 8 (≈ 20.4 µM) | –
Cc1ccc(Oc2ccccc2-c2cccc(N=C3NCCCN3)n2)c(C)c1 | – | – | – | 4 (≈ 10.7 µM) | 0.5 (≈ 1.34 µM) | –
Cc1ccc(Oc2ccccc2-c2csc(Nc3ncccn3)n2)c(C)c1 | – | – | – | > 16 | > 16 | –
CS(=O)(=O)c1ccc(-c2nc(-c3csc(N=C4NCCCN4)n3)cs2)cc1 | 87 | 53 | 2 (≈ 4.77 µM) | – | – | log(activity) (Mus musculus [7]): 4; Activity (Mus musculus [8]): Active; AUC at 6 h [12]: 48200 ng·h/mL; fraction unbound at 24 h [9]: 0.067; clearance [10]: 12.3 mL/min/kg; Vd [11]: 4.21 L/kg; MIC50 (Aspergillus fumigatus [3]): 4 µg/mL; Activity (Aspergillus fumigatus [13]): 40 nmol; Activity (Aspergillus fumigatus [14]): 1 nmol; Activity (Aspergillus fumigatus [15]): 0 nmol; Activity (Aspergillus fumigatus [16]): 102 nmol; MIC50 (Aspergillus fumigatus [6]): 2 µg/mL (≈ 4.77 µM)
c1ccc(-n2ccc(-c3csc(N=C4NCCCN4)n3)n2)cc1 | 38 | 1.6 | – | > 16 | 0.5 (≈ 1.54 µM) | –
Oc1ccccc1-c1nc(-c2csc(N=C3NCCCN3)n2)cs1 | 30 | 38 | 0.5 (≈ 1.4 µM) | – | – | MIC50 (Aspergillus fumigatus [3]): 8 µg/mL
c1ccc(-c2nc(-c3csc(N=C4NCCCN4)n3)cs2)nc1 | – | – | 16 (≈ 46.7 µM) | – | – | –
c1cncc(-c2nc(-c3csc(N=C4NCCCN4)n3)cs2)c1 | 78 | 19 | 0.5 (≈ 1.46 µM) | – | – | MIC50 (Aspergillus fumigatus [3]): 2 µg/mL
Oc1cccc(-c2nc(-c3csc(N=C4NCCCN4)n3)cs2)c1 | 77 | 35 | 4 (≈ 11.2 µM) | – | – | –
